# Bioassay records deposited in PubChem BioAssay by several laboratories.
# GRIN3A LBD mod: modulators (binders) of human NR3A ligand-binding domain; NR3A LBD differential scanning fluorimetry, Tm shift; 0% = protein alone, 100% = glycine-bound protein; Tm shift relative to glycine control, % at 25 µM; actives 2.5% (n = 340,000); AID 1259313;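 active means melting temperature shift of at least 10% of the positive control shift, at one fixed dose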
# MPTP inh: inhibitors of mitochondrial permeability transition pore. isolated mouse mitochondria, Ca2+ swelling absorbance, 30 min. inhibition, % at 10 µM. actives 1.4% (n = 360,000). AID 602449;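 active means inhibition of 50% or more, scaled per plate between neutral and stimulator controls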;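 further: 0% = DMSO wells given calcium and 100% = 1 mM EGTA wells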
# aDG glyco up: alpha-DG glycosylation activation | Pro5-aDG cells, alpha-DG glycosylation AlphaScreen (IIH6); 0% Pro5, 100% B10-LARGE cell signal | activation, % at 10 µM | actives 0.22% (n = 360,000) | AID 624168;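 active means activation of at least 8% versus controls, or a plate z-score of at least 8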;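 further: Pro5 are CHO cells carrying HIG-tagged alpha-DG that lacks glycosylation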
# proCasp3 act: activates human procaspase-3; activation, % at 8.5 µM; recombinant procaspase-3 D3A, Ac-DEVD-pNA absorbance 405 nm; P42574; AID 463141; actives 0.11% (n = 330,000);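 active means activation above the mean of all tested compounds plus 3 SD, cut at about 21% in these data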;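 further: 0% = DMSO alone and 100% = DMSO wells spiked with extra 5 µM PC-3 D3A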
#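 Test system: Procaspase-3 D3A mutant, all three cleavage aspartates alanine | Dosing: Single dose, 8.5 µM nominal compound, 0.8% DMSO | Schedule: 1 h preincubation, 2 h reaction | Technique: 405 nm absorbance of p-nitroaniline, reads at 0 and 120 min | Repeats: One well per compound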
# proCasp7 act: activates human procaspase-7, counter-screen for procaspase-3 activators; P55210; recombinant procaspase-7, Ac-DEVD-pNA absorbance 405 nm; D23A/D198A/D206A triple mutant, cannot self-cleave; scale: DMSO 0, 5 µM enzyme 100; activation, % at 8.5 µM; actives 0.093% (n = 330,000);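 active means percent activation above the screen-wide mean plus 3 SD, cut at about 25% in these data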
# Target sequence (P55210 whole entry D23A/D198A/D206A): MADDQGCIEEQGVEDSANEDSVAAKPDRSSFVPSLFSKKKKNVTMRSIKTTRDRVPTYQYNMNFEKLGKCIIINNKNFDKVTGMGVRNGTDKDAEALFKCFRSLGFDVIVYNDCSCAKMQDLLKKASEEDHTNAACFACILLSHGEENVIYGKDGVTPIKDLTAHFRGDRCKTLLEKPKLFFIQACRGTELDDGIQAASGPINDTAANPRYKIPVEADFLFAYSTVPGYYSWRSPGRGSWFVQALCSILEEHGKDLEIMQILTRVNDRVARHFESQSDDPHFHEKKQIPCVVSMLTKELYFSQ
#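 Assay system: Uncleavable procaspase-7 mutant enzyme; Input: 2 µM procaspase-7 mutant as dispensed; Also added: DEVD-pNA substrate; Medium: Zinc-free HEPES pH 7.4 with 300 mM NaCl, 0.01% Triton X-100; Timing: 1 h compound preincubation, 2 h substrate cleavage, 25 °C; Measured by: Epi-absorbance of released pNA at 405 nm, two timepoints.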
# * = called active by the depositor; x = no result shown. Sampled rows, rich in hits. Any-hit rate of the full collection: about 3.7%.
SMILES,GRIN3A LBD mod,MPTP inh,aDG glyco up,proCasp3 act,proCasp7 act
COc1ccc(N2CCN(C(CNC(=O)C(=O)NC3CCCC3)c3ccco3)CC2)cc1 (configuration not stated),-1,-1,0,-2,12
CN(Cc1ccccc1)C(=O)c1[nH]cnc1C(=O)Nc1ccc(Br)cc1F,x,0,0,x,x
O=C(Nc1ccc2c(c1)OCO2)N1CCN(S(=O)(=O)c2ccc(Cl)cc2)CC1,-2,-1,0,-7,-34
COc1cccc(/C=N/NC(=O)c2nnn(-c3nonc3N)c2CN(C)c2ccccc2)c1,20*,-1,0,-8,6
COc1ccc(NC(=O)COC(=O)CCCc2c[nH]c3ccccc23)cc1,21*,1,0,6,-1
Cc1cccc(N2C(=O)N3[C@H](c4ccc(Cl)cc4)[C@@H]4C(=O)N(C5CCCCC5)C(=O)[C@@H]4[C@]3(Cc3ccc(Cl)cc3)C2=O)c1,21*,3,0,2,-4
CC1CC(=Cc2ccc([N+](=O)[O-])cc2)C(=O)O1 (configuration not stated),1,1,0,x,x
CC(=O)c1c(C)[nH]c(C(=O)Nc2ccc(N3CCCCCC3)cc2)c1C,x,3,0,x,x
O=C(Nc1ccccc1)Nc1nnc([C@H]2C[C@H](O)[C@@H](CO)O2)s1,x,0,0,x,x
O=C(Nc1cccc(O)c1)c1cccc(C(=O)Nc2cccc(O)c2)c1,34*,2,0,7,3
O=[N+]([O-])c1ccc(C(O)CNC(=S)Nc2ccccc2)cc1 (configuration not stated),12*,0,0,5,3
Cc1cc(C)nc(NCCCc2ccccc2)n1,-2,-2,0,0,8
Nc1nonc1-n1nnc(C(=O)N/N=C/c2ccncc2)c1CSc1ccccc1,11*,0,0,7,1
COC(=O)c1cc(S(=O)(=O)Nc2nn(C)c3cccc(F)c23)oc1C,-4,3,0,-2,11
COc1ccccc1NS(=O)(=O)c1ccc2oc(SCc3ccc(F)cc3)nc2c1,-11,7,0,12,-4
OCCC1CN(Cc2nc3c(s2)CCCC3)CCN1Cc1ccccc1 (configuration not stated),-1,1,0,2,5
Cc1ccc(S(=O)(=O)N(C)C)cc1NC(=O)COC(=O)C1CCCC1,21*,-1,0,3,9
CCOC(=O)CN1C(=O)S/C(=C/c2ccc(C)o2)C1=O,-4,-1,0,-8,-18
O=C(c1cc(-c2cccs2)on1)N1CCN(c2ccccc2)CC1,0,-1,0,-9,1
N/C(=N\OC(=O)c1ccc2ccccc2c1)c1cccc([N+](=O)[O-])c1,35*,0,0,-1,-7
Cc1ccc2c(Cl)cc(Cl)c(OCC(=O)Nc3cccc(S(N)(=O)=O)c3)c2n1,11*,2,0,3,12
CCOC(=O)c1c(N)sc(C(=O)N(C)C)c1C,11*,0,0,2,2
Cc1ccc(Nc2nnc(SCC(=O)c3ccc(O)cc3O)s2)cc1,26*,2,0,8,4
O=C(NNc1ccc(C(F)(F)F)cc1[N+](=O)[O-])c1ccc(NS(=O)(=O)c2ccc(F)cc2)cc1,22*,-17,-1,-12,-6
Cn1nc(C(C)(C)C)cc1C(=O)N1CCCCC1c1cc(C(=O)Nc2ccc(F)c(Cl)c2)no1 (configuration not stated),x,7,3,x,x
CC(C)c1c(C(=O)N/N=C/c2cccc(OCc3ccc(F)cc3)c2)nnn1-c1nonc1N,27*,6,0,7,-3
O=C(CN1C(=O)c2ccccc2C1=O)NC(Cc1ccccc1)C(=O)O (configuration not stated),1,-2,0,x,x
COc1cc(C2C(C#N)=C(N)N(N(C)C)C3=C2C(=O)CCC3)ccc1O (configuration not stated),0,1,0,x,x
CCOc1ccc2nc(NC(=O)CSc3cn[nH]n3)sc2c1,0,-1,0,1,-1
CCCC(C(=O)NCc1ccc(OC)cc1)N(Cc1ccco1)C(=O)c1snc(C(N)=O)c1N (configuration not stated),14*,0,0,-1,10
